Experimental findings from ChEMBL document CHEMBL1144432, “New inhibitors of rabbit muscle triose-phosphate isomerase” (Bioorg Med Chem Lett, 2005) are described below.

In general, IC50 refers to the point on the concentration scale where inhibition reaches its midpoint. Higher therefore signals weaker potency. One may read the Ki as a dissociation constant, usually derived from enzyme kinetics or from competition with a known ligand. Low values mean higher affinity, high ones lower affinity.

A short description of assay [1]: Inhibitory concentration against class II fructose-bisphosphate aldolase.
For assay [2], the target named is T1, Triosephosphate isomerase (Oryctolagus cuniculus, UniProt P00939). In words: Inhibitory concentration against rabbit muscle triose-phosphate isomerase. Also noted: species or system Muscle tissue.
Assay [3] addresses T1, Triosephosphate isomerase. In words: Binding affinity against rabbit muscle triose-phosphate isomerase. Also on record: species or system Muscle tissue. A digest of the protocol:
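Rabbit muscle TIM, converting G3P to DHAP, was coupled to a large excess of glycerol-3-phosphate dehydrogenase. NADH consumption was followed at 340 nm. The G3P level was estimated enzymatically with the same coupled system. The cuvette was preincubated 10 min at 25 C, and the reaction was started with G3P (0–250). Inhibitor was tested at 0–30 µM, with inhibition analysed on double-reciprocal plots against 1/[G3P].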

The nature of assay [4]: Binding affinity against class II fructose-bisphosphate aldolase.

T1 sequence (P00939 whole entry): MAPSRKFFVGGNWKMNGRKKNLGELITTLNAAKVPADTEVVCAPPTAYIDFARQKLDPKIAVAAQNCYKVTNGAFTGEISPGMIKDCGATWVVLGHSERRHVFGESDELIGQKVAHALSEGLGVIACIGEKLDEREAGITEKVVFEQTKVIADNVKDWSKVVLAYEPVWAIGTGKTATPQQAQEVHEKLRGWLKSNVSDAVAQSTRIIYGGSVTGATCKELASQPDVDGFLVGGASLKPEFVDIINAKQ

Consider `NNC(=O)CCP(=O)(O)O`, for which the results for the half-inhibitory concentration (IC50) in assay [1] and in assay [2] were 3.63 mM and 27 mM, respectively.
On to `N/C(COP(=O)(O)O)=N/O`, for which the results for the Ki in assay [3] and in assay [4] were 4.5 µM and 2300 nM, respectively.
Taken in the same sequence, the figures for `O=C(CCP(=O)(O)O)NO` were 159 µM and 145000 nM.
With `N/C(CCP(=O)(O)O)=N\O`, the IC50 is 3.42 mM in assay [1] and 9.6 mM in assay [2].
In the case of `O=C(COP(=O)(O)O)NO` [PHOSPHOGLYCOLOHYDROXAMATE], the Ki was determined as 3 µM in assay [3] and 10 nM in assay [4].
`NNC(=O)COP(=O)(O)O` [PHOSPHORIC ACID MONOHYDRAZINOCARBONYLMETHYL ESTER]: the inhibition constant Ki in assay [3] is 111 µM; in assay [4], 340 nM.
